pIC50, pKi: −log10 of the molar value. Where a name gives a salt, the structure may show the parent alone. The source made the active and inactive calls. No cut-off for these calls is given here. Residues, ends and D or L forms follow the SMILES beside them.

Assay [1] has as its target Adrenergic receptor alpha-1 (Homo sapiens, UniProt P35348+P25100+P35368). As to the kind of experiment: Binding affinity to human adrenergic alpha1 receptor by radioligand displacement assay. On the technique in general: In a radioligand displacement assay an active substance lowers the binding of a labelled ligand.
Assay [2] in a line: Binding affinity to P2X receptor (unknown origin) by radioligand displacement assay. Also on record: species or system Homo sapiens.
The target in assay [3] is Sigma non-opioid intracellular receptor 1 (Rattus norvegicus) (UniProt Q9R0C9). As to the kind of experiment: Positive allosteric modulation of Wistar rat sigma 1 receptor assessed as increase in electrically-stimulated vas deferens contraction at 10 uM after 10 mins. The procedure, abridged: (§1)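 Isolated rat vas deferens, proximal ~15 mm segments, in K-H buffer at 32 °C gassed […], with 1.0 g passive tension and a 60 min adaptation. Field-stimulated at 0.1 Hz, 1 ms, 50 V. Cumulative PRE-084 (1–100 µM) was given, then washout and a 30 min rest. Test compound 10 µM was added for 10 min before cumulative PRE-084. Response is % increase over baseline amplitude; n=6, mean ± SEM, paired t-test.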

For assay [4] the target is unchanged. As to the kind of experiment: Positive allosteric modulation of Wistar rat sigma 1 receptor assessed as potentiation of PRE-084 effect on electrically-stimulated vas deferens contraction at 10 uM preincubated for 10 mins followed by PRE-084 addition. Put shortly: as §1
Assay [5] concerns the target 5-hydroxytryptamine receptor 2C (Homo sapiens, UniProt P28335). As to the kind of experiment: Binding affinity to human 5-HT2C receptor by radioligand displacement assay.
The target of assay [6] is 5-hydroxytryptamine receptor 2B (Homo sapiens, UniProt P41595). As to the kind of experiment: Binding affinity to human 5-HT2B receptor by radioligand displacement assay.
Assay [7] can be described thus: Binding affinity to GABA-gated chloride channel (unknown origin) by radioligand displacement assay. Details: species or system Homo sapiens.
Assay [8] can be described thus: Binding affinity to sodium channel site 2 (unknown origin) by radioligand displacement assay. Also on record: species or system Homo sapiens.
The nature of assay [9]: Binding affinity to P2Y receptor (unknown origin) by radioligand displacement assay. Also on record: species or system Homo sapiens.
A short description of assay [10]: Binding affinity to peripheral-type BZD receptor (unknown origin) by radioligand displacement assay. Details: species or system Homo sapiens.
Assay [11] can be described thus: Binding affinity to PCP receptor (unknown origin) by radioligand displacement assay. Details: species or system Homo sapiens.
A short description of assay [12]: Binding affinity to L-type calcium channel verapamil binding site (unknown origin) by radioligand displacement assay. Details: species or system Homo sapiens.
The target in assay [13] is Alpha-2A adrenergic receptor (Homo sapiens, UniProt P08913). As to the kind of experiment: Binding affinity to human adrenergic alpha2 receptor by radioligand displacement assay.
The target in assay [14] is Muscarinic acetylcholine receptor M5 (Homo sapiens, UniProt P08912). In words: Binding affinity to human muscarinic M5 receptor by radioligand displacement assay.
In assay [15] the target is Sigma non-opioid intracellular receptor 1 (Homo sapiens, UniProt Q99720).
Assay [16] has as its target Type-2 angiotensin II receptor (Homo sapiens, UniProt P50052). In words: Binding affinity to human angiotensin AT2 receptor by radioligand displacement assay.

Sigma non-opioid intracellular receptor 1 (Rattus norvegicus), sequence (Q9R0C9 whole entry): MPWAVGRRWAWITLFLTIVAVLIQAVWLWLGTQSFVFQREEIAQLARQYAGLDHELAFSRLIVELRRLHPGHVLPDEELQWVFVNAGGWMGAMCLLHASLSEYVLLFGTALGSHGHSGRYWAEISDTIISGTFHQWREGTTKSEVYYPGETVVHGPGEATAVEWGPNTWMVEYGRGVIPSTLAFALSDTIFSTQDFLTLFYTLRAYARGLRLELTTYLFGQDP
Sigma non-opioid intracellular receptor 1, sequence (Q99720 whole entry): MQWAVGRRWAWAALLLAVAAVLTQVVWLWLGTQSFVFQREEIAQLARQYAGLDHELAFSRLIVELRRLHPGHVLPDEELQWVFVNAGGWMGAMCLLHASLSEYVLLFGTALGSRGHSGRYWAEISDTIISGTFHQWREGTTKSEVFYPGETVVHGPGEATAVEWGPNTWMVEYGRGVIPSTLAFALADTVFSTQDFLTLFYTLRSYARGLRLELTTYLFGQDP
Alpha-2A adrenergic receptor, sequence (P08913 whole entry): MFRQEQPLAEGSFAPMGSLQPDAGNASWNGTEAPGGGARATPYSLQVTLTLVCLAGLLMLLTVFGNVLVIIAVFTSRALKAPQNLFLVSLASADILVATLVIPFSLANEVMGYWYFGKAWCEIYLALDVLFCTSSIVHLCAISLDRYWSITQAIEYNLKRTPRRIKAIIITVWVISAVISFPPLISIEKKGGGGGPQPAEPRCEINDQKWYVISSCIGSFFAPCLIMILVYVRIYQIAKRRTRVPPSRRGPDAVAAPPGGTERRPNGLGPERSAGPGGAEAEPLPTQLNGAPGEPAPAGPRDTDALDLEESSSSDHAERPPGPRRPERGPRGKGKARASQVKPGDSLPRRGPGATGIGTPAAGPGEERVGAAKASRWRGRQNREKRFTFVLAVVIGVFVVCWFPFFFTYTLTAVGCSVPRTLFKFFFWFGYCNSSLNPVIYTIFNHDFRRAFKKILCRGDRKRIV
5-hydroxytryptamine receptor 2B, sequence (P41595 whole entry): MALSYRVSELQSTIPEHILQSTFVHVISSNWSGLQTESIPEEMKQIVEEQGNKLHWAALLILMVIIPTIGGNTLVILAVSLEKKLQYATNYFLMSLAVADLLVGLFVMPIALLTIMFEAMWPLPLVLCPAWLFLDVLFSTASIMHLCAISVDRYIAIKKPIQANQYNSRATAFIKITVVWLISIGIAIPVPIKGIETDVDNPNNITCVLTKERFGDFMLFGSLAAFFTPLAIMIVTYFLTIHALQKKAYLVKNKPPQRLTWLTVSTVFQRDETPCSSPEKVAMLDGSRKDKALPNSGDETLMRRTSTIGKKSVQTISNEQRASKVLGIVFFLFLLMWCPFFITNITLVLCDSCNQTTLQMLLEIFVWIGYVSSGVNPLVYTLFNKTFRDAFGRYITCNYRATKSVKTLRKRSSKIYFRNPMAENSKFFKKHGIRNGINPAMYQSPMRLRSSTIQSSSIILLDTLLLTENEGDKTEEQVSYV
Type-2 angiotensin II receptor, sequence (P50052 whole entry): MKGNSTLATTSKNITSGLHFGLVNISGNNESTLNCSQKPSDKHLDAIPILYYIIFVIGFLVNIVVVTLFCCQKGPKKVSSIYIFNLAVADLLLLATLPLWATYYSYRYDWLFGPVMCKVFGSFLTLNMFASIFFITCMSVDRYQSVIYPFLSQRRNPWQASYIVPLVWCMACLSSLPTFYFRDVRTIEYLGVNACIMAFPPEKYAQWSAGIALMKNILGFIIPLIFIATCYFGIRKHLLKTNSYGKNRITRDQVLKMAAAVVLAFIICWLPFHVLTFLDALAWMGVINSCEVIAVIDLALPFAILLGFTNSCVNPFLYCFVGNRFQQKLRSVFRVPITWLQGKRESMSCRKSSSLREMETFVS
Muscarinic acetylcholine receptor M5, sequence (P08912 whole entry): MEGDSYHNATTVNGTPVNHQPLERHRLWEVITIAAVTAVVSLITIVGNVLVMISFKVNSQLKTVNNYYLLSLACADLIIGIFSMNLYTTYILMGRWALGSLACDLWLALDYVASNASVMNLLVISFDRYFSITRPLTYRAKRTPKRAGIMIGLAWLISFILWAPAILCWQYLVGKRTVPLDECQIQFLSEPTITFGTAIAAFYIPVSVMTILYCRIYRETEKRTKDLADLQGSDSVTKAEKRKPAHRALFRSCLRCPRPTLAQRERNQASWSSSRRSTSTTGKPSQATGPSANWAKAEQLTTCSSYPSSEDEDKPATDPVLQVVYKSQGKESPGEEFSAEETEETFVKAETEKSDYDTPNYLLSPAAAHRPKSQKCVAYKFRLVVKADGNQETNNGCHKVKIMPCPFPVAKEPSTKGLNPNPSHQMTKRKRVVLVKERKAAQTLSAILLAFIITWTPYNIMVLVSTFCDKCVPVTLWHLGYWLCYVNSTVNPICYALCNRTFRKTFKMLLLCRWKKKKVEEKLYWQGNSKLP
5-hydroxytryptamine receptor 2C, sequence (P28335 whole entry): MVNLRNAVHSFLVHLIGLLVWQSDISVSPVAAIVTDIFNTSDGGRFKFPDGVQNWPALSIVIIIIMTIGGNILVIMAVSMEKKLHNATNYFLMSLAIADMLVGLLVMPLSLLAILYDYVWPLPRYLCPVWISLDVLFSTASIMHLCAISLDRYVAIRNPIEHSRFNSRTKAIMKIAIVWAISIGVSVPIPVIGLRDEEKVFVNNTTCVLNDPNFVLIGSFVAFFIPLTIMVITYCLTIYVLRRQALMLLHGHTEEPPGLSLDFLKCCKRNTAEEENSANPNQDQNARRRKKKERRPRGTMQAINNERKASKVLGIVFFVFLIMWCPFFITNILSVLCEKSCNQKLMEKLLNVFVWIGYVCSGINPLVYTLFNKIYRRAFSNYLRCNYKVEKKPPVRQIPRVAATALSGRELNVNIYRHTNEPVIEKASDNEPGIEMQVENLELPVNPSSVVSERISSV

In general, IC50 refers to the point on the concentration scale where inhibition reaches its midpoint. A lower IC50 goes with greater potency in that assay. In turn, `CC(C)NCC(O)COc1ccc(CC(N)=O)cc1` (stereo not given) [ATENOLOL] returned an IC50 in assay [1] of 230 nM.

Usually pIC50 stands for the negative decadic logarithm of the IC50, by convention in mol/L. In the case of `Nc1ncnc2c1ncn2[C@@H]1O[C@H](COP(=O)(O)CP(=O)(O)OP(=O)(O)O)[C@@H](O)[C@H]1O` [DIPHOSPHOMETHYLPHOSPHONIC ACID ADENOSYL ESTER], the negative-log IC50 (pIC50) in assay [2] was 8.46. On to `C[C@@H]1[C@@H](c2ccccc2)CC(=O)N1CC(N)=O`, for which the outcome in [3] was inactive. For the same compound, the outcome in assay [4] was Active. Compound `COc1cc(OC)c(C(=O)CCCCN2CCC3(CC2)NC(=O)NC3=O)cc1NS(=O)(=O)c1ccc(C(F)(F)F)cc1` [RS-102,221] showed a pIC50 in [5] of 8.26.

In the case of `C[C@H]1[C@H](c2ccccc2)CC(=O)N1CC(N)=O`, the outcome in assay [3] was inactive. The result in assay [4] was Active. Consider `COc1cc(CC(C)N)c(OC)cc1I` (stereo not given), for which the negative-log IC50 (pIC50) in [6] was 8.49. Turning to `C=C(C)[C@@H]1[C@H]2OC(=O)[C@@H]1[C@]1(O)C[C@H]3O[C@]34C(=O)O[C@H]2[C@]14C` [PICROTOXININ], the negative-log IC50 (pIC50) in assay [7] was 6.60.

`COc1ccc(C(=O)O[C@H]2CC[C@@]3(C)[C@@H]4CC[C@H]5[C@]6(O)C[C@H](O)[C@@]7(O)[C@@H](CN8C[C@@H](C)CC[C@H]8[C@@]7(C)O)[C@]6(O)C[C@@]53O[C@]24O)cc1OC` [VERATRIDINE] showed a pIC50 in assay [8] of 5.11. `C[C@@H]1[C@H](c2ccccc2)CC(=O)N1CC(N)=O`: in assay [3], the result was inactive. Also, the result in assay [4] was Active. Regarding `Nc1ncnc2c1ncn2[C@H]1C[C@H](O)[C@@H](COP(O)(=S)OP(=O)(O)OP(=O)(O)O)O1` (stereo not given in full), the negative-log IC50 (pIC50) in [9] was 7.60. In assay [10], `CCC(C)N(C)C(=O)c1cc2ccccc2c(-c2ccccc2Cl)n1` (stereo not given) [PK-11195] had a pIC50 of 8.96. `C[C@]12N[C@H](Cc3ccccc31)c1ccccc12` [DIZOCILPINE MALEATE] had a pIC50 in assay [11] of 8.22.

As for `COc1ccc(CCN(C)CCCC(C#N)(c2cc(OC)c(OC)c(OC)c2)C(C)C)cc1OC` (stereo not given) [GALLOPAMIL], in assay [12], the pIC50 is 7.70. `Cc1ccc(OCC(O)C(C)NC(C)C)c2c1CCC2` (stereo not given) [ZENIDOLOL] gave a negative-log IC50 (pIC50) in assay [13] of 9.30. In [14], `C[N+]1(C)CCC(OC(=O)C(c2ccccc2)c2ccccc2)CC1` [4-DAMP] had a pIC50 of 9.10. One may read the pKi as the Ki on a negative log10 scale, so that one unit is a factor of ten. In the case of `COc1cc2c(cc1OC)C(=O)C(CC1CCN(Cc3ccccc3)CC1)C2` (stereo not given) [DONEPEZIL], the pKi in [15] is 7.84. Consider `CC(C)[C@H](NC(=O)[C@H](CCCNC(=N)N)NC(=O)[C@@H](N)CC(=O)O)C(=O)N[C@@H](Cc1ccc(O)cc1)C(=O)N[C@H](C(=O)N[C@@H](Cc1cnc[nH]1)C(=O)N1CCC[C@H]1C(=O)N[C@@H](C)C(=O)O)C(C)C` [ANGIOTENSIN] (H-DRVYVHPA-OH), for which, in [16], the pIC50 is 9.89.

The record behind these values is ChEMBL document CHEMBL2390917, “Synthesis and biological evaluation of 2-(5-methyl-4-phenyl-2-oxopyrrolidin-1-yl)-acetamide stereoisomers as novel positive allosteric modulators of sigma-1 receptor” (Bioorg Med Chem, 2013).
